pIC50, pKd: −log10 of the molar value. Active and inactive are the calls of the source. No cut-off for these calls is given here.
Legend:
[1] = molecular target: T1, Bromodomain-containing protein 4 (Homo sapiens, UniProt O60885)
[2] = molecular target: T1, Bromodomain-containing protein 4; assay: Inhibition of human His6-tagged BRD4 BD1 (N44 to E168 residues) expressed in Escherichia coli BL21 (DE3) cells using H-SGRGK(Ac)GGK(Ac)GLGK(Ac)GGAK(Ac)RHRK-Biotin-OH as substrate after 2.5 hrs by AlphaScreen assay; details: read-out: IC50
[3] = molecular target: CREB-binding protein/Histone acetyltransferase p300 (Homo sapiens) (UniProt Q09472+Q92793); assay: Inhibition of human His6-tagged CBP (R1081 to G1197 residues)/EP300 (A1040 to G1161 residues) expressed in Escherichia coli BL21 (DE3) cells by SYPRO Orange-dye based fluorescence thermal shift assay
Sequence of CREB-binding protein/Histone acetyltransferase p300 (Homo sapiens) (Q09472 whole entry, looked up, the tested form may be a part): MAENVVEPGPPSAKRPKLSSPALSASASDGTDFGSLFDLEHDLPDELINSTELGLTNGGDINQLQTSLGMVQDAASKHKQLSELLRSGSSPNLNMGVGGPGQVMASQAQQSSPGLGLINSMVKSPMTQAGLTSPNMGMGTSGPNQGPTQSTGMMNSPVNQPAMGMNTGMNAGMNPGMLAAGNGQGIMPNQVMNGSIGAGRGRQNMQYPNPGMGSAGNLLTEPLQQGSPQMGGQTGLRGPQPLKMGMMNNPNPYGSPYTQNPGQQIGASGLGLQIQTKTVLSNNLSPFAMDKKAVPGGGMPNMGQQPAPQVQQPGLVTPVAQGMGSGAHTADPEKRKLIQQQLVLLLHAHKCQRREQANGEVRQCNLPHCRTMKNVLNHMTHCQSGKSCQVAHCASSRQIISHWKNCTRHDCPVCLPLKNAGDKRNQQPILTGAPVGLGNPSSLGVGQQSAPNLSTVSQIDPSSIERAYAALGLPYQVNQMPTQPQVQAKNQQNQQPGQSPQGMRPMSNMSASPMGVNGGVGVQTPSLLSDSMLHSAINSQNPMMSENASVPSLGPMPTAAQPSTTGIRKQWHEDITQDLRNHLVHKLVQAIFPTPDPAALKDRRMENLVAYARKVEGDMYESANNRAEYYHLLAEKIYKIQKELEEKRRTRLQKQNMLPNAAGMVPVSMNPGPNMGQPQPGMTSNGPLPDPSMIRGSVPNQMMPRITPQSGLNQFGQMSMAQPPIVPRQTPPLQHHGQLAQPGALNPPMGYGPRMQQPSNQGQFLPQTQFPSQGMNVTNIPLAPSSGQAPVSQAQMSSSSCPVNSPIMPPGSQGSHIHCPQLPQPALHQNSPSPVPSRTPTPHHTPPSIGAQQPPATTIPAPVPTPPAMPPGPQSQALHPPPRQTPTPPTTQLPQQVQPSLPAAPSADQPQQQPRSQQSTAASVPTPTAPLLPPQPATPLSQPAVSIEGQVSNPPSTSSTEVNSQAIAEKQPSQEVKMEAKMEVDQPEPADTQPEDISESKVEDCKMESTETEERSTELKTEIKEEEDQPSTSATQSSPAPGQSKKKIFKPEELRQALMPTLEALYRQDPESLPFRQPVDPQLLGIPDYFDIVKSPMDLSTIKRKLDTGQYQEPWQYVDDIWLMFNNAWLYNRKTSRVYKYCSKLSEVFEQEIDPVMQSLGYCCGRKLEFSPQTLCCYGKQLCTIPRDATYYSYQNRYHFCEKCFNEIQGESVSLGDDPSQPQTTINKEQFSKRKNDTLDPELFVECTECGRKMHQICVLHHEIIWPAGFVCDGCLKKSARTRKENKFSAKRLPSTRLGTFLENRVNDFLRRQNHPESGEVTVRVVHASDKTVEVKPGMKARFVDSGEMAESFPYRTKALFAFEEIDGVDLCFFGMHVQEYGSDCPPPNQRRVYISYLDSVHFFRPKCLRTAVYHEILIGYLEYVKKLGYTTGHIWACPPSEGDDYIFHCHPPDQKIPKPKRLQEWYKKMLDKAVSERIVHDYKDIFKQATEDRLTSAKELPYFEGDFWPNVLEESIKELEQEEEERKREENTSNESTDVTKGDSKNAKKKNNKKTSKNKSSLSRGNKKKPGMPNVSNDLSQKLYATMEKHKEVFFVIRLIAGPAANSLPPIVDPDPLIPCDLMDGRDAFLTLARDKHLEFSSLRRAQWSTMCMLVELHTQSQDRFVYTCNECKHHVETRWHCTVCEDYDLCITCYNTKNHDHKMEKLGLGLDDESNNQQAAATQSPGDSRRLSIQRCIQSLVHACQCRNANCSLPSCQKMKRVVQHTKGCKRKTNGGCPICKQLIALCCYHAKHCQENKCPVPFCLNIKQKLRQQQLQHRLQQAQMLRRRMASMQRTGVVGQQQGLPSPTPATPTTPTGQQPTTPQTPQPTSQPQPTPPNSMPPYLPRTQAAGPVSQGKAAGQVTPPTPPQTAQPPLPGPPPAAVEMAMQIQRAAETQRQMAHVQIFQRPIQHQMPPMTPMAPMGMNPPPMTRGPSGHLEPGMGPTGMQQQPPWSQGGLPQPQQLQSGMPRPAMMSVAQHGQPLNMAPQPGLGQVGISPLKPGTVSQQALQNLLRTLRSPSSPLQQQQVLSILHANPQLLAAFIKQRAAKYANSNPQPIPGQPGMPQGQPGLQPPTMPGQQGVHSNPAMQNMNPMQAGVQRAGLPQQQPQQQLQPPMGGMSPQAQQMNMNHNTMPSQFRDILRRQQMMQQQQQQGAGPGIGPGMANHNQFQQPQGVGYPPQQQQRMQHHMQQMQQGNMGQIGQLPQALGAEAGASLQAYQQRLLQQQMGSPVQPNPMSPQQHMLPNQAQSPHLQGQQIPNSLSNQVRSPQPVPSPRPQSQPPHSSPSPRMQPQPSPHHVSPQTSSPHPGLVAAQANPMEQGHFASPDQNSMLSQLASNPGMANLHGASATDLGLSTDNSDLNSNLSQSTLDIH
Sequence of CREB-binding protein/Histone acetyltransferase p300 (Homo sapiens) (Q92793 whole entry, looked up, the tested form may be a part): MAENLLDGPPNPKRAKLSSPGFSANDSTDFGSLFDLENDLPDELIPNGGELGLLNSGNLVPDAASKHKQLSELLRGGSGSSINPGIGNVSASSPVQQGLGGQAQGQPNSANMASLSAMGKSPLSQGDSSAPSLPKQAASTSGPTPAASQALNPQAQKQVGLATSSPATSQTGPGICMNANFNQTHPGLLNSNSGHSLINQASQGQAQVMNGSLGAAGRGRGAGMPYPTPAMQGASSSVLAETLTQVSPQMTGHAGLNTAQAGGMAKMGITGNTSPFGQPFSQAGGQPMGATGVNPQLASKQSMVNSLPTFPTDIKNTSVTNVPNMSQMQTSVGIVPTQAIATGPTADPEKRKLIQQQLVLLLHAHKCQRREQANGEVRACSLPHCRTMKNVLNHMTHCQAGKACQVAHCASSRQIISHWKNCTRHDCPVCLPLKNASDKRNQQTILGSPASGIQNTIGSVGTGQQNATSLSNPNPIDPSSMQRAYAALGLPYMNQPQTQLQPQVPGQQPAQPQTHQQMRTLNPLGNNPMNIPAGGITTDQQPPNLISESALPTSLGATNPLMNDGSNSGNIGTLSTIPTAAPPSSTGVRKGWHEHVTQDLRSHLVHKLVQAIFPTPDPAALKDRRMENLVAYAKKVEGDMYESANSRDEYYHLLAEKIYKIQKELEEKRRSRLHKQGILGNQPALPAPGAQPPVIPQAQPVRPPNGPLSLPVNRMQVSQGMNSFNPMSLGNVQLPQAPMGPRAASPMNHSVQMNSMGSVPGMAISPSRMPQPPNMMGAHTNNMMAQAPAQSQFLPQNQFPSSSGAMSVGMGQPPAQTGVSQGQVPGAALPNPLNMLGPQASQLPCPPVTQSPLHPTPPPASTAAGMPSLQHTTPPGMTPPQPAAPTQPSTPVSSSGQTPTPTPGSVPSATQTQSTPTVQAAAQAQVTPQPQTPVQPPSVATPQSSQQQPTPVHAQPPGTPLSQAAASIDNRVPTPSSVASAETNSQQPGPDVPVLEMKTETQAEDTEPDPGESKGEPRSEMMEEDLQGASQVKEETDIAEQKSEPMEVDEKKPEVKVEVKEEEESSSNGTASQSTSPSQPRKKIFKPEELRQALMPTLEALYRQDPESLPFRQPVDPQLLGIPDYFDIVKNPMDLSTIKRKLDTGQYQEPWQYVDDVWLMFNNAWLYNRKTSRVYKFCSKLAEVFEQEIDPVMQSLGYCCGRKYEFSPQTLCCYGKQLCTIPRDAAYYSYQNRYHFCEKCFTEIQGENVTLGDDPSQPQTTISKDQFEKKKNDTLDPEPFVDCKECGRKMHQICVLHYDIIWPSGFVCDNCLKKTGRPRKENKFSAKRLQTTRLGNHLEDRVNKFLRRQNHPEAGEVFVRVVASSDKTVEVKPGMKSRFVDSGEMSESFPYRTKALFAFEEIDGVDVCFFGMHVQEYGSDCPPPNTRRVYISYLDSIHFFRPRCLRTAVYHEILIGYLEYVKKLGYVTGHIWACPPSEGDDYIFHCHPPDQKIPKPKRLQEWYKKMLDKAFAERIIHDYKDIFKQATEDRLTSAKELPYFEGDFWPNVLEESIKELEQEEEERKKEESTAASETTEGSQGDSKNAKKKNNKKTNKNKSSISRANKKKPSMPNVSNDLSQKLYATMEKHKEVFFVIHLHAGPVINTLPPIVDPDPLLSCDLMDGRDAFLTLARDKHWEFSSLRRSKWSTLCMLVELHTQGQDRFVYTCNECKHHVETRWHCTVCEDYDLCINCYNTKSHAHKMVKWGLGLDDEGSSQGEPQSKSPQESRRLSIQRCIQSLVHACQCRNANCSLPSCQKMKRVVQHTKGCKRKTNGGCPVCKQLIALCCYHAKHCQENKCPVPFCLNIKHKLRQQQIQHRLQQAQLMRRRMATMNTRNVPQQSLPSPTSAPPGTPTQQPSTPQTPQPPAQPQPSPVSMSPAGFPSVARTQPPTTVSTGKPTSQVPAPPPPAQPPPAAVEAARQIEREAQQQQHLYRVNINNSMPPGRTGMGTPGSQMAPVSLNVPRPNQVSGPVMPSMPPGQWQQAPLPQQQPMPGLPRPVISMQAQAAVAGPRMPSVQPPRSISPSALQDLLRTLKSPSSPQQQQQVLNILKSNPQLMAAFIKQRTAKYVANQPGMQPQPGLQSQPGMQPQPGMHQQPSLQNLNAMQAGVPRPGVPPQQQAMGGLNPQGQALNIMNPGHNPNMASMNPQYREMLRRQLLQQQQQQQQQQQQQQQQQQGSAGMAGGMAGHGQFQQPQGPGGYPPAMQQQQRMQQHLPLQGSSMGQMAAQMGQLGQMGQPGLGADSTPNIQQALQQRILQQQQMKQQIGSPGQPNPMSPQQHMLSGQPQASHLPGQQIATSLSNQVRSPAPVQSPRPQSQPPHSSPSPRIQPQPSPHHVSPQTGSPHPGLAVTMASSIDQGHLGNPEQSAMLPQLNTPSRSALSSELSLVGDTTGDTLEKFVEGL

[4] = system: DU-145; assay: Antiproliferative activity against human DU145 cells after 96 hrs by Cell-Titer glo reagent based luminescence assay; format: functional; details: DU-145, 96 h
How it was run: (§1)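 Cell viability read by CellTiter-Glo luminescence; IC50 derived from the viability data.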

[5] = system: CWR22R; assay: Antiproliferative activity against human 22Rv1 cells after 96 hrs by Cell-Titer glo reagent based luminescence assay; format: functional; details: for pIC50: 22Rv1, 96 h
How it was run: as §1

[6] = system: LNCaP C4-2B; assay: Antiproliferative activity against human C4-2B cells after 96 hrs by Cell-Titer glo reagent based luminescence assay; format: functional
How it was run: as §1

[7] = system: LNCaP; assay: Antiproliferative activity against human LNCAP cells after 96 hrs by Cell-Titer glo reagent based luminescence assay; format: functional
How it was run: as §1

[8] = system: PC-3; assay: Antiproliferative activity against human PC3 cells after 96 hrs by Cell-Titer glo reagent based luminescence assay; format: functional; details: PC-3, 96 h
How it was run: as §1

[9] = system: Rattus norvegicus; assay: AUC (0 to infinity) in Sprague-Dawley rat at 2 mg/kg, iv; format: ADME, organism-based; parameters: dose 2 mg/kg, route intravenous, time infinity; details: in vivo
How it was run: (§2)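 Compound formulated in 5% DMSO, 40% PEG400 and 55% saline. Values are the mean of three independent experiments.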

[10] = molecular target: T1, Bromodomain-containing protein 4; assay: Inhibition of BRD4 BD1 in human LNCAP cells assessed as decrease in PSA mRNA levels at 5 uM after 48 hrs by qRT-PCR method; format: cell-based
How it was run: (§3)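 LNCaP cells treated with vehicle or compound at 5 μM for 48 h. Full-length AR, PSA, KLK2, TMPRSS2 and c-MYC transcripts quantified by qRT-PCR. Mean ± SD (n = 3) from one of three independent experiments; significance by two-tailed Student's t test.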

[11] = system: Rattus norvegicus; assay: Cmax in Sprague-Dawley rat at 10 mg/kg, po administered as single dose; format: ADME, organism-based; parameters: dose 10 mg/kg, route oral; details: in vivo
How it was run: as §2

[12] = molecular target: T1, Bromodomain-containing protein 4; assay: Inhibition of BRD4 BD1 in human LNCAP cells assessed as decrease in KLK2 mRNA levels at 5 uM after 48 hrs by qRT-PCR method; format: cell-based
How it was run: as §3

[13] = AUC (0 to t) in Sprague-Dawley rat at 2 mg/kg, iv; format: ADME, organism-based; details: in vivo
How it was run: as §2

[14] = system: Rattus norvegicus; assay: Tmax in Sprague-Dawley rat at 10 mg/kg, po administered as single dose; format: ADME, organism-based; details: in vivo
How it was run: as §2

[15] = system: Rattus norvegicus; assay: Half life in Sprague-Dawley rat at 2 mg/kg, iv; format: ADME, organism-based; details: in vivo
How it was run: as §2

[16] = molecular target: T1, Bromodomain-containing protein 4; assay: Inhibition of BRD4 BD1 in human LNCAP cells assessed as decrease in TMPRSS2 mRNA levels at 5 uM after 48 hrs by qRT-PCR method; format: cell-based
How it was run: as §3

[17] = system: CWR22R; assay: Anticlonogenic activity against human 22Rv1 cells at 5 uM after 14 days by crystal violet staining based assay; format: functional
[18] = system: Rattus norvegicus; assay: Cmax in Sprague-Dawley rat at 2 mg/kg, iv; format: ADME, organism-based; parameters: dose 2 mg/kg, route intravenous; details: in vivo
How it was run: as §2

[19] = Mean residence time (0 to t) in Sprague-Dawley rat at 10 mg/kg, po administered as single dose; format: ADME, organism-based; details: in vivo
How it was run: as §2

[20] = Apparent volume of distribution in Sprague-Dawley rat at 2 mg/kg, iv; format: ADME, organism-based; details: in vivo, read-out: Vz
How it was run: as §2

[21] = molecular target: T1, Bromodomain-containing protein 4; assay: Inhibition of BRD4 BD1 in human LNCAP cells assessed as decrease in full length androgen receptor mRNA levels at 5 uM after 48 hrs by qRT-PCR method; format: cell-based
How it was run: as §3

[22] = system: Rattus norvegicus; assay: AUC (0 to infinity) in Sprague-Dawley rat at 10 mg/kg, po administered as single dose; format: ADME, organism-based; parameters: dose 10 mg/kg, route oral, time infinity; details: in vivo
How it was run: as §2

[23] = system: Rattus norvegicus; assay: Half life in Sprague-Dawley rat at 10 mg/kg, po administered as single dose; format: ADME, organism-based; details: in vivo
How it was run: as §2

[24] = molecular target: T1, Bromodomain-containing protein 4; assay: Binding affinity to human His6-tagged BRD4 BD1 (N44 to E168 residues) expressed in Escherichia coli BL21 (DE3) cells by isothermal titration calorimetry method
[25] = Clearance in Sprague-Dawley rat at 2 mg/kg, iv; format: ADME, organism-based; details: in vivo
How it was run: as §2

[26] = AUC (0 to t) in Sprague-Dawley rat at 10 mg/kg, po administered as single dose; format: ADME, organism-based; details: in vivo
How it was run: as §2

[27] = Mean residence time (0 to t) in Sprague-Dawley rat at 2 mg/kg, iv; format: ADME, organism-based; details: in vivo
How it was run: as §2

[28] = molecular target: T1, Bromodomain-containing protein 4; assay: Inhibition of BRD4 BD1 in human LNCAP cells assessed as decrease in c-MYC mRNA levels at 5 uM after 48 hrs by qRT-PCR method; format: cell-based
How it was run: as §3

[29] = system: LNCaP C4-2B; assay: Anticlonogenic activity against human C4-2B cells at 5 uM after 14 days by crystal violet staining based assay; format: functional
[30] = Oral bioavailability in Sprague-Dawley rat at 10 mg/kg administered as single dose; format: ADME, organism-based; details: in vivo
How it was run: as §2

[31] = system: CWR22R; assay: Anticlonogenic activity against human 22Rv1 cells after 14 days by crystal violet staining based assay; format: functional, cell-based
[32] = system: Rattus norvegicus; assay: Tmax in Sprague-Dawley rat at 2 mg/kg, iv; format: ADME, organism-based; details: in vivo
How it was run: as §2

## COc1ccc(Br)cc1S(=O)(=O)Nc1cc2c(cc1N(C)C)NC(=O)C(C)(C)O2
[1]
  ΔTm: 3.6 °C
[2]
  pIC50: 5.32

## COC(=O)c1ccccc1S(=O)(=O)Nc1ccc2c(c1)OC(C)(C)C(=O)N2
[1]
  ΔTm: 4 °C
[2]
  pIC50: 5.03

## COc1ccc(Br)cc1S(=O)(=O)Nc1ccc2c(c1)OC(C)(C)C(=O)N2
[3]
  thermal shift binding activity (active/inactive): Active
[4]
  pIC50: 4.51
[5]
  pIC50: 5.31
[1]
  ΔTm: 4.5 °C
[2]
  pIC50: 5.70
[6]
  pIC50: 5.18
[7]
  pIC50: 5.20
[8]
  pIC50: 4.68

## COc1ccc(Br)cc1S(=O)(=O)Nc1cc2c(cc1Cl)NC(=O)C(C)(C)O2
[1]
  ΔTm: 4.2 °C
[2]
  pIC50: 5.44

## CCCCS(=O)(=O)Nc1cnc2c(c1)OC(C)(C)C(=O)N2
[1]
  ΔTm: 1.4 °C
[2]
  pIC50: < 4.30

## CC1(C)Oc2cc(NS(=O)(=O)c3ccc(F)cc3)ccc2NC1=O
[1]
  ΔTm: 4.5 °C
[2]
  pIC50: 5.32

## COc1cc2c(cc1NS(=O)(=O)c1cc(Br)ccc1OC)OC(C)(C)C(=O)N2
[9]
  AUC: 1223.82 ng·h/mL
[10]
  inhibition: Active
[11]
  Cmax: 926 ng/mL
[3]
  thermal shift binding activity (active/inactive): Active
[4]
  pIC50: 4.63
[12]
  inhibition: Active
[13]
  AUC(0-t): 1200 ng·h/mL
[14]
  Tmax: 1.67 h
[15]
  t1/2: 1.65 h
[5]
  pIC50: 5.47
[16]
  inhibition: Active
[17]
  Activity: <10%
[18]
  Cmax: 1000 ng/mL
[19]
  MRT last: 2.6 h
[1]
  ΔTm: 6.6 °C
[20]
  Vd: 4.01 L/kg
[21]
  inhibition: Active
[22]
  AUC: 3765.71 ng·h/mL
[23]
  t1/2: 1.96 h
[24]
  pKd: 6.52
[25]
  clearance: 27.3 mL/min/kg
[26]
  AUC(0-t): 3520 ng·h/mL
[2]
  pIC50: 6.16
[27]
  MRT last: 1.17 h
[6]
  pIC50: 5.49
[28]
  inhibition: Active
[29]
  Activity: <10%
[7]
  pIC50: 5.36
[30]
  bioavailability: 61.5%
[31]
  Activity: Dose-dependent effect
[8]
  pIC50: 4.76
[32]
  Tmax: 4.98 min

## CC1(C)Oc2cc(NS(=O)(=O)c3ccc(F)cc3)cnc2NC1=O
[1]
  ΔTm: 2.6 °C
[2]
  pIC50: < 4.30

## CC1(C)Oc2cc(NS(=O)(=O)c3ccc(F)cc3F)ccc2NC1=O
[1]
  ΔTm: 6.3 °C
[2]
  pIC50: 5.56

## Cc1ccc(S(=O)(=O)Nc2ccc3c(c2)OC(C)(C)C(=O)N3)cc1
[1]
  ΔTm: 2.9 °C
[2]
  pIC50: 5.33

## CC1(C)Oc2cc(NS(=O)(=O)c3cccc(Cl)c3F)ccc2NC1=O
[1]
  ΔTm: 2.4 °C
[2]
  pIC50: < 4.30

## CC1(C)Oc2cc(NS(=O)(=O)c3cccs3)ccc2NC1=O
[1]
  ΔTm: 5.1 °C
[2]
  pIC50: 5.18

## CCNC(=O)C[C@@H]1N=C(c2ccc(Cl)cc2)c2cc(OC)ccc2-n2c(C)nnc21
[5]
  Activity: Active
[6]
  Activity: Active
[7]
  Activity: Active

Source: ChEMBL document CHEMBL4251705, “Y08060: A Selective BET Inhibitor for Treatment of Prostate Cancer” (ACS Med Chem Lett, 2018)
